Assay results from the EternaBench riboswitch data.

Tested on: MS2 coat protein
Assay: apparent Kd, MS2 coat protein; higher = weaker binding; RNA-MaP array; FMN 200 µM where present
Method in brief: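 Green signal from SNAP-549-labelled MS2 coat protein was normalised to red-channel RNA signal and to the median Fmax of control clusters. The protein was titrated from 0.7 or 1.5 nM, doubling to 3 µM, without and then with constant ligand, over designs transcribed by stalled E. coli RNA polymerase on Illumina sequencing-chip clusters, in 100 mM Tris-HCl pH 7.5, 80 mM KCl, 4 mM MgCl2, BSA, DTT, yeast tRNA and Tween-20. The apparent Kd is the median of filtered per-cluster binding-curve fits.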

[1] = designed as: OFF switch for flavin mononucleotide, no ligand
[2] = ligand present: flavin mononucleotide, designed as: OFF switch for flavin mononucleotide
[3] = designed as: ON switch for flavin mononucleotide, no ligand
[4] = ligand present: flavin mononucleotide, designed as: ON switch for flavin mononucleotide

Row | Sequence | apparent Kd [1] [nM] | apparent Kd [2] [nM] | apparent Kd [3] [nM] | apparent Kd [4] [nM]
1 | UGAGCCUCGUGAGGAUAUACAUGAGGAUCACCCAUGUAAUAAAGUGAACGGAGGAAACUCCGAAUGUAGAAGGCACGAGGCUCA | 47.9 | 443 |  | 
2 | AAGUGGUUUAUAUAUAUAGAUAUCAGAAGGCGUGACAUGAGGAUCACCCAUGUGUACUGUCAUGACGAGGAUAUGACUAAUUGU | 24 | 19.5 |  | 
3 | GUAGCUAUCGGAGGAUAUUCAUACCGGAAACGGACAUGAGGAUCACCCAUGUGGAGAAAGCCUUGGGAGAAGGCCGAUAGCUAC |  |  | 176 | 17.6
4 | GGAGCGAGCACAGGAUAUAAGCUAACGGUUAGUUUAGAAGGGUGGGAUCAGACAUGAGGAUCACCCAUGUGUGUUUUUGCUCCA |  |  | 128 | 314
5 | ACUUUCAUUGUGAGGAUAUGCCCAAAUAAAAGCGGGCAGAAGGCACAUGAGGAUCACCCAUGUCCUGCGGUUAU | 34.6 | 394 |  | 
6 | GGUGCGUUUGUGAGGAUAUGCUGGUCCUUGGUUCGGCAGAAGGCACAUGAGGAUCACCCAUGUGGUGUCGUUCC | 15 | 23.3 |  | 
7 | CGCAAGUCAGGAUAUUCGACUGGUAAAUCAGUGGAUCAGUAGGAGAAGGGACAUGAGGAUCACCCAUGUAUGUA | 43.2 | 51.2 |  | 
8 | AGCGGCGCAGACCACCGCAAAACCAGAAGGACAUGAGGAUCACCCAUGUAACAAAACAGGGCGAUGUAGGAUAUGGCAGACCCA | 13 | 13.7 |  | 
9 | CUUUCGUGAGGAUAUGUGGCUUCGAUCGUGAGAUCGAAAAUACAGAAGGCACAUGAGGAUCACCCAUGUUCCUC | 37.8 | 456 |  | 
10 | UAUAUAUAGUAAGGAUAUGUAUUAAUGUUAUAAACAGAAGGUACUGACAUGAGGAUCACCCAUGUUUUAGUGUGGGCAUGUAGA | 92.1 | 131 |  | 
11 | GGGCCCGGAGGAUAUACAUGAGGAUCACCCAUGUAGGGCUCGGGUAUUUCUGGGUCUUGUAGAAGGCCGGGCCC | 16 | 22.8 |  | 
12 | AACUGACAUGAGGAUCACCCAUGUCAGGAUAUGCUUCAUAAAAUAAAAAUAAAAUGAUGCAGAAGGGACAUGGA | 27.1 | 39.6 |  | 
13 | GGGUGACAUGAGGAUCACCCAUGUCAGGAUAUGCUUGAGCUUGAGAAAUCGAGUUCGAGUAGAAGGGACUGCCC | 47.3 | 72.3 |  | 
14 | GUAUAUACGUGGUACAUGAGGAUCACCCAUGUGUCUUUACAUGAGGAUAUGGAUUCUAAUUGGAUCCAGAAGGCAUGUAUAUAC |  |  | 73.1 | 27
15 | GCUUUAUUGGUCAGGAUAUACAUUUGCUACUCUUUGUAGAAGGGACAUGAGGAUCACCCAUGUACUUUACAUUC | 16 | 16.4 |  | 
16 | CCUUCAGCGAACGAUACGAAUGGACAUGAGGAUCACCCAUGUAGAAGGACAGGAGAAUAACGGCUGUAGGAUAUACAUUUAGUG | 39.9 | 30 |  | 
17 | GUAUGAGCGAUAGGAUAUACUGGGAUUGAAUGGGUAGAAGGAUUUCUAGUGGGAAAGACAUGAGGAUCACCCAUGUCGCGGACC |  |  | 37.9 | 35.4
18 | GGUUGUCAUCGUCGUCCUUUCGGUACAUGAGGAUCACCCAUGUAGGAUAUGCUGCAUUCGAUGUGGCAGAAGGGCGUGUGUGUU | 16.7 | 18.4 |  | 
19 | UGACUCGGAGGAUAUACAUGAGGAUCACCCAUGUUUGCCGGCCGCCGAGUAACCUGGUGUAGAAGGUCGAGUGU | 20.4 | 18.9 |  | 
20 | GGCACCAUCACAGGAUAUGCUUUCCUUUGGGAAGCAGAAGGGUGUAACAUGAGGAUCACCCAUGUGGUGCCAGGGCGUGAGCCC |  |  | 164 | 14
21 | AUGAGGUCAGGAUAUGCAUGGCGGGACUUGCGUCGUGGCGUGCAGAAGGGACAUGAGGAUCACCCAUGUGGAGU | 152 | 218 |  | 
22 | ACCUCACAUGAGGAUCACCCAUGUAAGGAUAUCUUCGCUUUGACGUUGUUCUAUGCGAAGAGAAGGUACACGGC | 28.3 | 111 |  | 
23 | GUGUACGGAGGAUAUAUGUGGGCAGCAUACGCUGCAGCUUCACAUGAGGAUCACCCAUGUAGAAGGCUGUACAC | 28.7 | 169 |  | 
24 | AAAAAACAAGGAUAUACGGAUGAAGAUUGUCUUAAUUUUUGACAUGAGGAUCACCCAUGUAGAAGGUGUUAAAA | 198 | 342 |  | 

Row | Sequence | apparent Kd [1] [nM] | apparent Kd [2] [nM] | apparent Kd [3] [nM] | apparent Kd [4] [nM]
25 | UGUUAGUAGACAGGAUAUUGAAUGUUAAGUAUUAACAUGAGGAUCACCCAUGUAUUAGAUUGGUACAAGAAGGGUCAAGUUUGU |  |  | 380 | 653
26 | GAUCGACCUGAGAAGGCACAUGAGGAUCACCCAUGUUGAACCAUACAUGCCACAAAGUGGCAGUGUGAGGAUAUCAGGUCGAUC | 5.81 | 8.34 |  | 
27 | CCUCUACAUGAGGAUCACCCAUGUGAGGAUAUCAAAGCCAGAGCGGAUCUCCGGCCCAUGAGAAGGUGCAUGGA | 19.8 | 70.8 |  | 
28 | AGCAUGCUAGGAUAUACGAAACAUUAGGGUUCUUUGUAUGAACAUGAGGAUCACCCAUGUAGAAGGAGCGUGCA | 109 | 170 |  | 
29 | GGUACUCAAAGAGUACCUAUACGAACAUGAGGAUCACCCAUGUAGGAUAUGCUACUCAAAGAGUAGCAGAAGGACAUGUGCCUA | 18.6 | 108 |  | 
30 | GCAGCGCCUGACAUGAGGAUCACCCAUGUUAAAUUGUUAAGUCAGGAUAUAGUCUAGAAACUAGACUAGAAGGGAUAUGCUGCU |  |  | 9.96 | 8.57
31 | GCGGUUACGGUUGGCACUUAGCGAGAGGAUAUGGAAAACAAGACAUGAGGAUCACCCAUGUACUAUCAGAAGGCUCGAGCACGC |  |  | 7.76 | 5.8
32 | UUAUGGCUAGGAUAUGCACGUGCAUGUUCAAGUCAAAGAAGACAUGAGGAUCACCCAUGUAGAAGGAGCGAUAA | 28.8 | 21.2 |  | 
33 | GCGAAGAACGAGAAGGCCACUACAUGAGGAUCACCCAUGUCGUGGUGUAUUGGAGGAUAUCGAUCGGCGUCUCAUGAGGACAUA | 5.35 | 5.44 |  | 
34 | ACAGGUGCAGGAUAUACAAUCGUGCUUCGGCACGUAAGAUCACAUGAGGAUCACCCAUGUAGAAGGGCACCUGU | 44.9 | 447 |  | 
35 | GUCAGCUCGUGAGGAUAUACAACACUGCUUCGGCAGCGUAUUAAGAUCACAUGAGGAUCACCCAUGUAGAAGGCACGAGCUGAU | 11.7 | 206 |  | 
36 | GCAUGCAUAGCGAUAUGAUCGAGAGAUCAUGUCGCUAAAUUUAGAAGGACAUGAGGAUCACCCAUGUAGGAUAUGGGAGCAUGA |  |  | 44.6 | 11.5
37 | CGAUGACAAAGUCAUCGAUUACGAACAUGAGGAUCACCCAUGUAGGAUAUGCUACUCAAAGAGUAGCAGAAGGACAUGUGUCUU | 35.6 | 155 |  | 
38 | AAGGCACCUGAGAAGGGUACAUGAGGAUCACCCAUGUGGCUAUUUGUGCGUCGUUGACCAAGUGUACAGGAUAUUAGGGAACGU | 98 | 32.4 |  | 
39 | GUGGUCAGACAUGAGGAUCACCCAUGUGGAAUAAAUAAGGGACAGGAUAUUUAAUAUAGGAUAUAGAAGAAGGGUUGGUUGGUG |  |  | 106 | 138
40 | ACUGCAUAGUCAGGAUAUGCAAAAGCAGACUCAAAGAGUCUGAACAACACAUGAGGAUCACCCAUGUAGAAGGGACUGUGCAGU | 18.3 | 18 |  | 
41 | AGAAACUACGAGAAGGACAUGAGGAUCACCCAUGUAACCACUUAGUGGAAUGUAGGAUAUCGUAGUUUCAGGAUCGUGAGAUCA | 6.91 | 9.58 |  | 
42 | UUUGUACAUGAGGAUCACCCAUGUGAGGAUAUGCUUUAUUAUUAUUAUUAUUAUUAUUGCAGAAGGCACGUUGU | 69.7 | 98.2 |  | 
43 | ACAUGCAUAGCGAUAUGAUCGAGAGAUCAUGUCGCUUUUAAAAGAAGGACAUGAGGAUCACCCAUGUAGGAUAUGGGAGCAUGA |  |  | 53.4 | 13.2
44 | AAAUUUAACGAAGGAUAUGGUUACAUGAGGAUCACCCAUGUAAUGGCUGUGAUAUUGAUUAAGUUCCAGAAGGUCGUAUACAUA | 52.4 | 192 |  | 
45 | CUAGACAGAUCAGGAUAUCAUCGCAUGGUGCAUCCCUGUGAUUACAUGAGGAUCACCCAUGUGGAUGAGAAGGGAUUACUAUGU | 31.9 | 10.7 |  | 
46 | GGUGCGUUUGUGAGGAUAUGCUGGUCCUUGGUUCGGCAGAAGGCACAUGAGGAUCACCCAUGUGGUGUCGUCCC | 33 | 98.6 |  | 
47 | CCAUCGAGUGUGAGGAUAUGCUGGUCCUUGGAUCAGCAGAAGGCACAUGAGGAUCACCCAUGUGGAUACGGUGG | 31 | 235 |  | 
48 | GUAUCUUACUGAGGAUAUUUACGAUUAGUGUAGACAUGAGGAUCACCCAUGUGGCGUUAGUCACGGGAGAAGGCAGUUUGAUAC |  |  | 82.5 | 21.3
